For series [1], the system named is HEK-293T. The experiment in a line: Cytotoxicity against HEK293T cells assessed as reduction in cell viability measured after 24 hrs by CCK8 assay. To be noted: for Activity: human, hek-293t. The class given is cell-based, Homo sapiens. An outline of the steps: (§1)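 Cells (A549, H460, H1437, PC-3, HGC-27, MDA-MB-231, HEK-293T, L-02) seeded at about 2×10^3/well and grown overnight. Treated 24 h with a peptide concentration series in serum-free medium. Viability by CCK-8; IC50 taken as 50% inhibition versus untreated cells. Average of three experiments, each in triplicate.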
On the technique in general: Formazan colour is commonly taken as a measure of viable cells.

For series [2], the target named is T1, Solute carrier family 2, facilitated glucose transporter member 1 (Homo sapiens) (UniProt P11166).
T1 sequence (whole entry): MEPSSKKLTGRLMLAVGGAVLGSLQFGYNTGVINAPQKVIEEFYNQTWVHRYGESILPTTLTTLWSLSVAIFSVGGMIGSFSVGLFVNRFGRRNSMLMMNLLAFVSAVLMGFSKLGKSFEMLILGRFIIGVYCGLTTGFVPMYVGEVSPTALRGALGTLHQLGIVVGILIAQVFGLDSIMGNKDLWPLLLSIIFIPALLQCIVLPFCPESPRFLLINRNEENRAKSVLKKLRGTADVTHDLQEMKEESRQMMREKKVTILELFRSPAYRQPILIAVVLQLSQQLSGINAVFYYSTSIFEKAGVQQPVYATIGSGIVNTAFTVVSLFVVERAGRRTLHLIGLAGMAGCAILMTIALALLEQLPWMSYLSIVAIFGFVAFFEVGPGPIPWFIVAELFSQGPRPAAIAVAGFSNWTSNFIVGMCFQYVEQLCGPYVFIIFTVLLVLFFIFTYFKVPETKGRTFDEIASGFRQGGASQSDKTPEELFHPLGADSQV
Briefly: Binding affinity to GLUT1 in human A549 cells assessed as cytotoxicity by measuring reduction in cell viability at 15 uM by trypan blue staining-based assay. An outline of the steps:
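A549 cells stained with trypan blue after peptide treatment at 15 µM. Dead cells appear blue and live cells unstained; live cells were counted.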

For series [3], the target named is T1, Solute carrier family 2, facilitated glucose transporter member 1 (Homo sapiens). The experiment in a line: Binding affinity to GLUT1 in human A549 cells assessed as cytotoxicity by measuring reduction in cell viability at 12.5 uM measured after 2 hrs in absence of GLUT1 inhibitor STF-31 by CCK8 assay. It counts as cell-based. The procedure, abridged:
(§2)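 A549 cells at 2×10^3/well, grown overnight, then preincubated 4 h in F12K/10% FBS with or without STF-31 (1 µM final). […] Incubated a further 2 h at 37 °C; viability by CCK-8.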

Series [4] has the same target. The experiment in a line: Binding affinity to GLUT1 in human A549 cells assessed as cytotoxicity by measuring reduction in cell viability at 12.5 uM measured after 2 hrs in presence of GLUT1 inhibitor STF-31 by CCK8 assay. It counts as cell-based. The procedure, abridged:
as §2

Series [5] has the same target. Briefly: Binding affinity to GLUT1 in human A549 cells assessed as cytotoxicity at 12.5 uM measured after 2 hrs by LDH release assay. The class given is cell-based. An outline of the steps: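 A549 cells at 2×10^3/well, allowed to adhere overnight, then exposed to peptide over a concentration series for 2 h. LDH release measured with a kit, absorbance at 490 nm. 1% Triton X-100 taken as 100% release; n=3.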
In general terms: Release of lactate dehydrogenase indicates damage to the cell membrane.

Series [6] has as its system HEK-293T. The experiment in a line: Cytotoxicity against HEK293T cells at 12.5 uM measured after 2 hrs by LDH release assay. The class given is cell-based. To be noted: human.
For series [7], the target named is T1, Solute carrier family 2, facilitated glucose transporter member 1 (Homo sapiens). Briefly: Binding affinity to GLUT1 in human A549 cells assessed as cytotoxicity by measuring reduction in cell viability measured after 24 hrs by CCK8 assay. It counts as cell-based. The procedure, abridged: as §1

Calls of active or inactive are those of the source. The calls are words filed in the database; no cut-off is given here. *1 amine or outer side, *2 acyl side, *3 side chain or, on linkers, in order; H or OH if unused. Where a SMILES comes first, the peptide text is derived from it. The star is where a group is joined. X4 = CC(=O)N[C@H]1[C@H](OCCCN*)O[C@H](CO)[C@@H](O)[C@@H]1O; X3 = OC[C@H]1O[C@H](OCCCN*)[C@@H](O)[C@@H](O)[C@@H]1O; X1 = OC[C@H]1O[C@@H](OCCCN*)[C@H](O)[C@@H](O)[C@H]1O; X2 = O[C@@H]1[C@@H](O)[C@H](OCCCN*)OC[C@@H]1O; Glutaryl = O=C(CCCC(=O)[*:2])[*:1]

The IC50 is the midpoint of a concentration-inhibition curve. As to `CC[C@H](C)[C@H](NC(=O)[C@H](Cc1ccccc1)NC(=O)[C@H](CCCNC(=N)N)NC(=O)[C@H](C)NC(=O)[C@@H](NC(=O)[C@H](CO)NC(=O)[C@H](CCCNC(=N)N)NC(=O)[C@H](CCSC)NC(=O)[C@H](C)NC(=O)[C@H](CCCNC(=N)N)NC(=O)[C@H](Cc1ccccc1)NC(=O)[C@H](Cc1c[nH]c2ccccc12)NC(=O)CNC(=O)[C@H](CCCNC(=N)N)NC(=O)CCCC(=O)NCCCO[C@@H]1O[C@H](CO)[C@H](O)[C@H](O)[C@H]1O)[C@@H](C)CC)C(=O)N[C@@H](C)C(=O)N[C@@H](CCCNC(=N)N)C(=O)N[C@@H](CCC(=O)O)C(=O)N[C@@H](CCCNC(=N)N)C(=O)N[C@@H](CC(C)C)C(=O)N[C@@H](CCCNC(=N)N)C(=O)N[C@@H](CCC(=O)O)C(=O)N[C@@H](Cc1cnc[nH]1)C(=O)N[C@@H](CC(C)C)C(=O)O` ({X1-Glutaryl}-RGWFRAMRSIARFIARERLREHL-OH), in the series with HEK-293T [1] (Homo sapiens, HEK-293T), the IC50 was 8.3 µM. For the same compound, the outcome in series [2], in series [3], in series [4] and in series [5] was Active. Further, the Activity result in the series on HEK-293T [6] was “Toxic”.

In the case of `CC[C@H](C)[C@H](NC(=O)[C@H](Cc1ccccc1)NC(=O)[C@H](CCCNC(=N)N)NC(=O)[C@H](C)NC(=O)[C@@H](NC(=O)[C@H](CO)NC(=O)[C@H](CCCNC(=N)N)NC(=O)[C@H](CCSC)NC(=O)[C@H](C)NC(=O)[C@H](CCCNC(=N)N)NC(=O)[C@H](Cc1ccccc1)NC(=O)[C@H](Cc1c[nH]c2ccccc12)NC(=O)CNC(=O)[C@H](CCCNC(=N)N)NC(=O)CCCC(=O)NCCCO[C@@H]1OC[C@H](O)[C@H](O)[C@H]1O)[C@@H](C)CC)C(=O)N[C@@H](C)C(=O)N[C@@H](CCCNC(=N)N)C(=O)N[C@@H](CCC(=O)O)C(=O)N[C@@H](CCCNC(=N)N)C(=O)N[C@@H](CC(C)C)C(=O)N[C@@H](CCCNC(=N)N)C(=O)N[C@@H](CCC(=O)O)C(=O)N[C@@H](Cc1cnc[nH]1)C(=O)N[C@@H](CC(C)C)C(=O)O` ({X2-Glutaryl}-RGWFRAMRSIARFIARERLREHL-OH), the outcome in series [2], in series [3], in series [4] and in series [5] was Active. Also, in the series with HEK-293T [6], the Activity entry is on record as “Toxic”.

For `CC[C@H](C)[C@H](NC(=O)[C@H](Cc1ccccc1)NC(=O)[C@H](CCCNC(=N)N)NC(=O)[C@H](C)NC(=O)[C@@H](NC(=O)[C@H](CO)NC(=O)[C@H](CCCNC(=N)N)NC(=O)[C@H](CCSC)NC(=O)[C@H](C)NC(=O)[C@H](CCCNC(=N)N)NC(=O)[C@H](Cc1ccccc1)NC(=O)[C@H](Cc1c[nH]c2ccccc12)NC(=O)CNC(=O)[C@H](CCCNC(=N)N)NC(=O)CCCC(=O)NCCCO[C@H]1O[C@H](CO)[C@@H](O)[C@H](O)[C@@H]1O)[C@@H](C)CC)C(=O)N[C@@H](C)C(=O)N[C@@H](CCCNC(=N)N)C(=O)N[C@@H](CCC(=O)O)C(=O)N[C@@H](CCCNC(=N)N)C(=O)N[C@@H](CC(C)C)C(=O)N[C@@H](CCCNC(=N)N)C(=O)N[C@@H](CCC(=O)O)C(=O)N[C@@H](Cc1cnc[nH]1)C(=O)N[C@@H](CC(C)C)C(=O)O` ({X3-Glutaryl}-RGWFRAMRSIARFIARERLREHL-OH), in the series with HEK-293T [1], the Activity entry is listed as “Non-Toxic”. Moreover, the outcome in series [7] and in series [2] was inactive.

As for `CC[C@H](C)[C@H](NC(=O)[C@H](Cc1ccccc1)NC(=O)[C@H](CCCNC(=N)N)NC(=O)[C@H](C)NC(=O)[C@@H](NC(=O)[C@H](CO)NC(=O)[C@H](CCCNC(=N)N)NC(=O)[C@H](CCSC)NC(=O)[C@H](C)NC(=O)[C@H](CCCNC(=N)N)NC(=O)[C@H](Cc1ccccc1)NC(=O)[C@H](Cc1c[nH]c2ccccc12)NC(=O)CNC(=O)[C@H](CCCNC(=N)N)NC(=O)CCCC(=O)NCCCO[C@@H]1O[C@H](CO)[C@@H](O)[C@H](O)[C@H]1NC(C)=O)[C@@H](C)CC)C(=O)N[C@@H](C)C(=O)N[C@@H](CCCNC(=N)N)C(=O)N[C@@H](CCC(=O)O)C(=O)N[C@@H](CCCNC(=N)N)C(=O)N[C@@H](CC(C)C)C(=O)N[C@@H](CCCNC(=N)N)C(=O)N[C@@H](CCC(=O)O)C(=O)N[C@@H](Cc1cnc[nH]1)C(=O)N[C@@H](CC(C)C)C(=O)O` ({X4-Glutaryl}-RGWFRAMRSIARFIARERLREHL-OH), the Activity entry in the series on HEK-293T [1] is given as “Non-Toxic”. Moreover, the result in series [7] and in series [2] was inactive.

The values above are taken from ChEMBL document CHEMBL4334452, “Monosaccharide Analogues of Anticancer Peptide R-Lycosin-I: Role of Monosaccharide Conjugation in Complexation and the Potential of Lung Cancer Targeting and Therapy” (J Med Chem, 2019).
